Test results: ChEMBL document CHEMBL1133383, “Synthesis and enzyme inhibitory activities of a series of lipidic diamine and aminoalcohol derivatives on cytosolic and secretory phospholipases A2” (Bioorg Med Chem Lett, 2000)

Columns and labels:
[1] = target: T1, Cytosolic phospholipase A2 (Mus musculus) (UniProt P47713); experiment: (§1) Effect on cytosolic Phospholipase A2 (PLA2) activity at a concentration of 100 uM
T1 sequence (whole entry): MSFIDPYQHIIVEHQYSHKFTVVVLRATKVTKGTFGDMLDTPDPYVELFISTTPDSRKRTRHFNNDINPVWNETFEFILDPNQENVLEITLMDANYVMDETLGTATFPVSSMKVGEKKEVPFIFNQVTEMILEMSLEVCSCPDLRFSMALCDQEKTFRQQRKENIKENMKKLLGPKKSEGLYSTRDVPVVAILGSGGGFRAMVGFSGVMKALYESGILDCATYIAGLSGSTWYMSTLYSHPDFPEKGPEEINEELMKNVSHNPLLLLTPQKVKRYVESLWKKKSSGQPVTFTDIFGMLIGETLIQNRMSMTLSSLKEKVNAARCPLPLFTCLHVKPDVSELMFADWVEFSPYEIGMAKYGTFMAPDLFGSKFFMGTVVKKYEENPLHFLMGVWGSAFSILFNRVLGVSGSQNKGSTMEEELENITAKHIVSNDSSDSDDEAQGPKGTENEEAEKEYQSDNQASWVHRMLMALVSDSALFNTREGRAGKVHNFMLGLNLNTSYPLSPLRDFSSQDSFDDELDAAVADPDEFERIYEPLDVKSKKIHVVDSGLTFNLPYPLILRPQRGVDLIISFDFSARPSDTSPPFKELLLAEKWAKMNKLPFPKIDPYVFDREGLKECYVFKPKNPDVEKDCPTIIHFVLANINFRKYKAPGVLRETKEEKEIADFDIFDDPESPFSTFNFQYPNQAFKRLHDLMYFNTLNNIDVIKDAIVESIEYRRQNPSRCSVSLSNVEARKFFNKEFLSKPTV
In short: (§2)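 Group IV cytosolic PLA2 from the RAW 264.7 macrophage line. Percent inhibition was measured at a single test concentration and reported as mean ± SEM (n=6). IC50 was determined only for compounds reaching 50% inhibition at that concentration.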

[2] = target: Phospholipase A2 (Homo sapiens) (UniProt P04054); settings: Apis mellifera; 10 uM
Phospholipase A2 (Homo sapiens), sequence (P04054 23-148 limits assumed): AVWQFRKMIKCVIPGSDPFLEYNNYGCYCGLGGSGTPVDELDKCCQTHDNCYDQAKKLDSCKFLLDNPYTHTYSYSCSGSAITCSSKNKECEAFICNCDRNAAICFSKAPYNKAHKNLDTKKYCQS

[3] = target: T2, Phospholipase A2, membrane associated (Homo sapiens) (UniProt P14555); experiment: (§3) Inhibition of secretory PLA2 activity in human recombinant synovial enzyme using [3H]oleate labelled membranes at a concentration of 10 uM
T2 sequence (whole entry): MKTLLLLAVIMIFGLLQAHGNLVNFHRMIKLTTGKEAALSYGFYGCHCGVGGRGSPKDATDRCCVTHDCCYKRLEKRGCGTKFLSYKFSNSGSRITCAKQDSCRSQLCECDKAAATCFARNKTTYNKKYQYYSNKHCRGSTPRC
In short: (§4)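 Secretory PLA2 activity was measured using autoclaved [3H]oleate-labelled membranes as substrate. The enzyme was either group II human recombinant synovial PLA2 or group I porcine pancreatic PLA2. Percent inhibition at a single concentration is reported as mean ± SEM (n=6), with significance marked at P<0.05 and P<0.01.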

[4] = target: Phospholipase A2 (Homo sapiens) (UniProt P04054); settings: Naja naja; 10 uM
[5] = target: T3, Cytosolic phospholipase A2 (Mus musculus, UniProt P47713); experiment: as §1; in short: as §2
T3 sequence (P47713 whole entry): T1 sequence (whole entry)

[6] = target: T4, Phospholipase A2, membrane associated (Homo sapiens, UniProt P14555); experiment: as §3; in short: as §4
T4 sequence (P14555 whole entry): T2 sequence (whole entry)

| I [1] [%] | IC50 [5] [µM] | Compound | also measured |
| --- | --- | --- | --- |
| 0 |  | CCCCCCCCCCCCCCC(N)CNC(=O)CCCC(=O)O (centres undefined) |  |
| 0.5 |  | CCCCCCCCCCCCCCC(=O)NC(CCCCCCCCCCCCCC)COC(=O)CCCCCC (centres undefined) |  |
| 84.8 | 10.5 | CCCCCCCCCCCCCCC(COCc1ccccc1)NC(=O)CCCC(=O)O (centres undefined) |  |
| 43.9 |  | CCCCCCCCCCCCCCC(N)CN(CC(=O)OCC)CC(=O)OCC (centres undefined) |  |
| 2.3 |  | CCCCCCCCCCCCCCC(COC(=O)CCCCCC)NC(=O)CCCCCC (centres undefined) |  |
| 0 |  | CCCCCCCCCCCCCCC(CO)NC(=O)CCCC(=O)O (centres undefined) |  |
| 5.1 |  | CCCCCCCCCCCCCCC(=O)NC(CCCCCCCCCCCCCC)COC(=O)CCCCCCCCCCCCCC (centres undefined) |  |
| 72 | 62.8 | CCCCCCCCCCCCCCC(COCc1ccccc1)NC(=O)CCC(=O)O (centres undefined) |  |

The remaining lines, values behind:

| Compound | I [1] [%] | IC50 [5] [µM] | also measured |
| --- | --- | --- | --- |
| CCCCCCCCCCCCCCC(CO)NCC(=O)O (centres undefined) | 25 |  |  |
| CCCCCCCCCCCCCCC(N)CN(CC)CC (centres undefined) | 90.6 | 11.9 | I [2]: 57.6%; I [3]: 82.7%; I [4]: 51.5%; IC50 [6]: 5.6 µM |
| CCCCCCCCCCCCCCCC(=O)C(F)(F)F | 67.7 | 11.7 |  |
| CCCCCCCCCCCCCCC(COCc1ccccc1)N(CC)CC (centres undefined) | 1.9 |  |  |
| CCCCCCCCCCCCCCC(CNCC(=O)OCC)NC(=O)OC(C)(C)C (centres undefined) | 0 |  |  |
| CCCCCCCCCCCCCCC(COCc1ccccc1)NCC (centres undefined) | 0 |  |  |
| CCCCCCCCCCCCCCC(COCc1ccccc1)NC(=O)/C=C/C(=O)O (centres undefined) | 60.7 | 69.5 |  |
| CCCCCCCCCCCCCCC(CO)NCC (centres undefined) | 25.2 |  | I [2]: 63.5%; I [3]: 80%; I [4]: 62.6%; IC50 [6]: 3.7 µM |
